Compound activity as filed in PubChem.
ZTA DNA inh = blocks Epstein-Barr virus ZTA, an EBNA-1 counter-screen; 320,000 tested, 0.15% active; ZTA-DNA binding, fluorescence polarization; P03206; AID 2234; inhibition, % at 11 µM; in the data active = inhibition above about 33%
Target sequence (P03206 whole entry, looked up): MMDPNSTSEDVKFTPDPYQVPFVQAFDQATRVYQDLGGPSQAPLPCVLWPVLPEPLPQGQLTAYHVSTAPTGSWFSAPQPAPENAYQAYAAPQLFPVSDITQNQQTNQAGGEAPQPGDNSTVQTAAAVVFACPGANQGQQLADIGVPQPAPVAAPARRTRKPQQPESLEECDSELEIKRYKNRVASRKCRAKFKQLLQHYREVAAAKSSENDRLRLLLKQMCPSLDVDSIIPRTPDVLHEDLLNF
UBC13 polyUb = inhibitors of human UBC13 polyubiquitin chain formation; P61088; TR-FRET; inhibition, % at 20 µM; 330,000 tested, 0.47% active; AID 485273; in the data active = inhibition above about 45%, passing the limit was not always enough
Target sequence (P61088 whole entry, looked up): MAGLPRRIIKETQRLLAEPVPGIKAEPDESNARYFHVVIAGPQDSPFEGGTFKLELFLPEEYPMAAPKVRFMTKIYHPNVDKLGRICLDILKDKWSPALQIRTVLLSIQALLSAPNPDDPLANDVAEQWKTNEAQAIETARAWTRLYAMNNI
Apaf1 inhib = inhibitors of human Apaf-1 apoptosome | O14727 | reconstituted apoptosome caspase-3 activity, DEVD-Rh110 fluorescence | inhibition, % at 20 µM | AID 489030 | 330,000 tested, 0.71% active; active = inhibition of at least 40% at 20 µM;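 also: plate controls were DMSO wells for no effect and DEVD-CHO caspase inhibitor wells for full effect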
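Material: reconstituted apoptosome with Apaf-1, cytochrome c, caspase-9, procaspase-3, dATP / Buffer or medium: pH 7.5 Hepes buffer with CHAPS, BSA, DTT / Also added: cytochrome c with DEVD-Rh110 / Schedule: compound with Apaf-1, dATP, procaspase-3 30 min, then 50 min reaction, room temperature / Technique: rhodamine 110 fluorescence at Ex 480/Em 540 nm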
EBNA-1 inhibitor = blocks EBNA-1 binding to DNA. EBNA-1 DNA binding, fluorescence polarization. inhibition, % at 14.8 µM. 300,000 tested, 0.34% active; in the data active = inhibition above about 28%
PREPL inh = human PREPL enzyme inhibition; recombinant PREPL, fluorescence polarization activity-based probe; AID 2751; 320,000 tested, 0.68% active; inhibition, % at 5.96 µM; Q4J6C6; in the data active = inhibition above about 43%;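 also: 0% = enzyme with DMSO and 100% = wells lacking enzyme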
* marks the source's active call; other numbers are inactive results; i = inactive; x = no result given. Sampled rows, rich in hits. Any-hit rate of the full collection: about 1.7%.

SMILES	ZTA DNA inh	UBC13 polyUb	Apaf1 inhib	EBNA-1 inhibitor	PREPL inh
CCC1=C(OC(=O)N(CC)CC)N2C(=O)OC(=NCc3ccccc3)[C@]2(C)[C@H]2C1=CC[C@H]1C(=O)N(c3ccccc3)C(=O)[C@H]12	-1.5	-13.4	18.1	-3.7	7.0
O=C(CSc1ccc(Cl)cc1)Nc1ccc(NC(=O)c2ccco2)cc1	5.2	-0.4	-21.3	10.8	-4.6
CCCCc1ccc(NC(=O)CN2C(=O)C3CCCCC3C2=O)cc1 (stereo not given)	1.9	-0.3	12.7	-1.1	4.7
Cc1ccccc1NC(=O)Nc1nc2ccc(S(C)(=O)=O)cc2s1	38.2*	-4.2	-14.1	154.6*	-0.6
COc1ccc(C2C=C(C)Nc3nc4ccccc4n32)cc1 (stereo not given)	-21.9	11.1	16.2	-6.9	6.9
O=C(O)C1=CC(=C(c2ccc(O)c(C(=O)O)c2)c2ccc(O)c(C(=O)O)c2)C=CC1=O	111.1*	x	x	92.5*	79.7*
CC(=O)c1ccc(NC(=S)Nc2cccc3ccccc23)cc1	4.9	-12.2	44.6*	2.6	18.6
CCn1c(SCC(=O)Nc2oc(-c3ccccc3)c(-c3ccccc3)c2C#N)nnc1-c1ccncc1	6.3	-30.5	20.1	-8.7	2.3
CCOC(=O)c1ccc(N2CCN(c3ccc(F)cc3)CC2)c(NC(=O)Nc2cccc(OC)c2)c1	-6.3	13.1	1.4	82.0*	21.0
CC1CCC(C(=O)NNC(=O)c2cc(-c3ccco3)[nH]n2)CC1 (stereo not given)	-1.2	19.9	-10.4	-0.9	-14.7
CCc1ccc(N2CSC3=C(C#N)C(c4cccs4)CC(=O)N3C2)cc1 (stereo not given)	5.0	-24.0	20.0	6.2	11.0
CC(NC(=O)c1cc(-c2cccnc2)nc2ccc(Br)cc12)C1CCCO1 (stereo not given)	150.8*	-20.4	0.8	160.0*	-4.7
O=C1c2ccccc2-c2c1nc1c([n+]2[O-])CCCC1	-3.6	-34.2	41.6*	-8.5	7.2
CC(C)N1CCc2c(sc(N)c2C#N)C1	-12.6	-14.3	-0.8	12.6	50.3*
Nc1scc2c(C(=O)N/N=C/c3ccc(Cl)cc3)nn(-c3ccccc3)c(=O)c12	4.3	-20.2	42.4*	7.1	18.2
CCN1/C(=C/c2ccc3cccc(C)c3[n+]2CC)Sc2ccccc21	7.5	i	14.1	-10.4	60.4*
CC(=O)Nc1c(Cl)n(C(C)=O)c2ccccc12	-11.7	-4.6	-0.6	0.6	-5.3
COC(=O)c1cnc2c(C(F)(F)F)cccc2c1OC	-3.6	2.6	6.0	-3.8	13.0
CN(C)CCSc1nc(N)c2c3c(sc2n1)CN(C)CC3	1.2	75.0*	-9.3	-5.9	14.6
Cc1ccnc2c1ccc1c(C)ccnc12	-19.2	1.8	44.5*	x	37.1
COc1ccc(C2CC(=O)c3cnc(NC(=O)c4ccccc4)nc3C2)cc1OC (stereo not given)	5.6	-7.6	-0.6	-5.2	1.8
O=C(N/N=C/c1ccc(N2CCOCC2)cc1)c1ccccn1	-15.1	-7.8	-24.5	2.4	-18.2
N#C/C(=C\c1ccncc1)c1nc2ccccc2c(=O)[nH]1	-0.5	-6.6	1.6	-8.7	4.4
O=C(NN=C(Cc1ccccc1)Cc1ccccc1)c1ccccc1O	20.3	-2.3	4.7	3.2	-1.6
COc1ccc(CNC(=O)C(C)c2ccc([N+](=O)[O-])cc2)cc1 (stereo not given)	-5.6	-4.0	4.8	2.3	20.1
SMILES	ZTA DNA inh	UBC13 polyUb	Apaf1 inhib	EBNA-1 inhibitor	PREPL inh
O=C1C(Cl)=C(NCCCO)C(=O)c2ccccc21	1.3	-493.9	44.7*	-7.3	0.4
Cc1cccc(NC(=O)c2ccc(-n3cncn3)c([N+](=O)[O-])c2)c1	-6.5	-1.2	4.9	-6.7	9.6
CCNC(=O)c1sc(=S)n(CC)c1N	2.4	-7.4	2.7	-10.2	9.7
CCCC(=O)Nc1cc2c3c(c1)CC(=O)N3CCC2	-6.1	-8.9	10.1	-8.3	3.2
CC(C)N1CCc2c(sc(NC(=S)NC(=O)c3ccccc3)c2C#N)C1	-6.4	-34.9	23.5	-8.0	62.0*
COc1ccc(NC(=O)CC2Nc3cc(C)c(C)cc3NC2=O)c([N+](=O)[O-])c1 (stereo not given)	-0.7	-53.0	16.3	3.7	13.9
Cc1ccc(NC(=S)Nc2cccc3ccccc23)cc1F	14.9	-47.5	88.9*	4.3	11.1
COc1ccc(Cn2c(SCC#N)nc3ccc(N4CCOCC4)cc3c2=O)cc1	-26.4	-7.8	12.2	-2.0	70.5*
CN(C)c1ccc(NC2=C(Cl)C(=O)c3ccccc3C2=O)cc1	-2.2	-148.6	42.9*	-2.6	28.6
Cc1cccc(Cn2c(C(C)(C)C)cc3cccnc32)c1	11.7	9.8	0.7	6.4	18.1
O=C(N=C1SC2CS(=O)(=O)CC2N1Cc1ccccc1)C1CCCO1 (stereo not given)	-5.9	10.0	-4.1	-4.5	3.3
CN(CCO)c1cc(Sc2nc3ccccc3s2)c2nonc2c1[N+](=O)[O-]	-11.4	-29.8	51.8*	-11.4	26.3
